Measurements as given in ChEMBL document CHEMBL5661979, “Pharmacological inhibition of BMK1 suppresses tumor growth through promyelocytic leukemia protein” (Cancer Cell, 2010).

Experiments:
[1] = target: Serine/threonine-protein kinase Chk1 (Homo sapiens, UniProt O14757); test: Inhibition of CHK1 inactive site in human HeLa cells lysate pre incubated for 15 mins followed by ATP acyl phosphate probe addition and measured after 10 mins by LC-MS/MS analysis; type: subcellular
[2] = target: Phosphorylase b kinase gamma catalytic chain, liver/testis isoform (Homo sapiens, UniProt P15735); test: Inhibition of PHKg2 in human HeLa cells lysate pre incubated for 15 mins followed by ADP acyl phosphate probe addition and measured after 10 mins by LC-MS/MS analysis; type: subcellular
[3] = target: T1, Serine/threonine-protein kinase 4 (Homo sapiens) (UniProt Q13043); test: Inhibition of MST1 in human HeLa cells lysate at 10 uM pre incubated for 15 mins followed by ADP acyl phosphate probe addition and measured after 10 mins by LC-MS/MS analysis relative to control; type: subcellular; settings: time 25.0 min
T1 sequence (whole entry): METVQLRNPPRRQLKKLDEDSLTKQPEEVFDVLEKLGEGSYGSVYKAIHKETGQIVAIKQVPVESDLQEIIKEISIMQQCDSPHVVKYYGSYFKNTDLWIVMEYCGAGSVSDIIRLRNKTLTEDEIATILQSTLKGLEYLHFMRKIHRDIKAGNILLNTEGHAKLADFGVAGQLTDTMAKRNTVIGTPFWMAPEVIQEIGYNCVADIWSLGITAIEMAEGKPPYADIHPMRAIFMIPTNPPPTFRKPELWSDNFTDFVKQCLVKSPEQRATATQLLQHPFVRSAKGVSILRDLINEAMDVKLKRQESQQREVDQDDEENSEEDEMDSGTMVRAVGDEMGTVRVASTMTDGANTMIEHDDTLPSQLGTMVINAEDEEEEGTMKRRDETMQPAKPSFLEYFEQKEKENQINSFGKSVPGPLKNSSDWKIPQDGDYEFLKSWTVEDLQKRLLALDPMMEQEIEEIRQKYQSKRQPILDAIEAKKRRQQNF

[4] = target: T2, Non-receptor tyrosine-protein kinase TNK1 (Homo sapiens) (UniProt Q13470); test: Inhibition of TNK1 (unknown origin) assessed as remaining activity at 10 uM by ATP-competition binding assay relative to control
T2 sequence (whole entry): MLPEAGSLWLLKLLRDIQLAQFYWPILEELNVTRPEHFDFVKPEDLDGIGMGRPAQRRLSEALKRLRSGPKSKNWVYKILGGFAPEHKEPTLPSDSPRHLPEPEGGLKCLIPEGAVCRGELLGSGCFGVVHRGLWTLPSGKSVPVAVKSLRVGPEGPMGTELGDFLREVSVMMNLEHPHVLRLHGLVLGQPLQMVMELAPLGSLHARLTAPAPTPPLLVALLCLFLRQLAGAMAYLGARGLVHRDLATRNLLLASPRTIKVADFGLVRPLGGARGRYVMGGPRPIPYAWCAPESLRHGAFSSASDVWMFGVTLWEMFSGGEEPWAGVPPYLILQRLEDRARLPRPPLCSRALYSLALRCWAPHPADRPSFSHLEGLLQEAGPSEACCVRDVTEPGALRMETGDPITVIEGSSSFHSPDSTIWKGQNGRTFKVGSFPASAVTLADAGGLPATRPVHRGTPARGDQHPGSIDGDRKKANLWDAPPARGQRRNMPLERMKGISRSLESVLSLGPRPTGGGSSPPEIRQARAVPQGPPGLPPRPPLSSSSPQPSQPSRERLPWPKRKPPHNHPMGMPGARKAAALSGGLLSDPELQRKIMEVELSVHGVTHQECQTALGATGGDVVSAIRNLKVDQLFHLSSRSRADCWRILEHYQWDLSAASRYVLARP

[5] = target: Serine/threonine-protein kinase B-raf (Homo sapiens, UniProt P15056); test: Inhibition of BRAF in human HeLa cells lysate at 50 uM pre incubated for 15 mins followed by ATP acyl phosphate probe addition and measured after 10 mins by LC-MS/MS analysis relative to control; type: subcellular; settings: time 25.0 min
How it was run: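 KiNativ-type profiling in HeLa lysate (5 mg/mL total protein). Lysate preincubated 15 min with inhibitor at 50, 10, 2, 0.8 or 0 μM, then ATP or ADP acylphosphate probe added (5 μM final) for 10 min. Reaction stopped with urea and analysed by targeted MS, using up to four fragment ions per kinase peptide-probe conjugate. % inhibition calculated against untreated lysate. Duplicate reactions.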

[6] = target: Mitogen-activated protein kinase kinase kinase 1 (Homo sapiens, UniProt Q13233); test: Inhibition of MAP3K1 in human HeLa cells lysate at 50 uM pre incubated for 15 mins followed by ADP acyl phosphate probe addition and measured after 10 mins by LC-MS/MS analysis relative to control; type: subcellular; settings: time 25.0 min
[7] = Plasma concentration in C57Bl/6 mouse at 50 mg/kg, ip administered for 1 day and measured 8 hr post last dose by LC-MS/MS analysis; type: ADME, organism-based
[8] = target: Serine/threonine-protein kinase 3/4 (Homo sapiens) (UniProt Q13043+Q13188); test: Inhibition of MST1/2 in human HeLa cells lysate at 2 uM pre incubated for 15 mins followed by ATP acyl phosphate probe addition and measured after 10 mins by LC-MS/MS analysis relative to control; type: subcellular; settings: time 25.0 min
[9] = target: Cyclin-dependent kinase 10 (Homo sapiens, UniProt Q15131); test: Inhibition of CDK10 in human HeLa cells lysate at 10 uM pre incubated for 15 mins followed by ATP acyl phosphate probe addition and measured after 10 mins by LC-MS/MS analysis relative to control; type: subcellular; settings: time 25.0 min
How it was run: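 KiNativ profiling in HeLa lysate (5 mg/mL total protein). Lysate incubated 15 min with inhibitor at 50, 10, 2, 0.8 or 0 μM. ATP or ADP acylphosphate probe then added (5 μM final) and reacted 10 min. Reaction stopped with urea and analysed by targeted MS, using up to four fragment ions per kinase peptide-probe conjugate. % inhibition taken against untreated lysate. Run in duplicate.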

[10] = target: Epidermal growth factor receptor (Homo sapiens, UniProt P00533); test: Inhibition of EGFR in human HeLa cells lysate at 10 uM pre incubated for 15 mins followed by ADP acyl phosphate probe addition and measured after 10 mins by LC-MS/MS analysis relative to control; type: subcellular; settings: time 25.0 min
[11] = Toxicity in C57Bl/6 mouse assessed as effect on total protein level at 50 mg/kg, ip for 14 days (reference value: 5.8 g/dl); type: organism-based; settings: in vivo, 336 h, time 14 day
Scaffold protein ILK = Scaffold protein ILK (Homo sapiens, UniProt Q13418); test: Inhibition of ILK in human HeLa cells lysate pre incubated for 15 mins followed by ATP acyl phosphate probe addition and measured after 10 mins by LC-MS/MS analysis; type: subcellular
[12] = target: 1-phosphatidylinositol 3-phosphate 5-kinase (Homo sapiens, UniProt Q9Y2I7); test: Inhibition of PIP5K3 in human HeLa cells lysate pre incubated for 15 mins followed by ATP acyl phosphate probe addition and measured after 10 mins by LC-MS/MS analysis; type: subcellular
[13] = Inhibition of NEK6/7 in human HeLa cells lysate at 2 uM pre incubated for 15 mins followed by ADP acyl phosphate probe addition and measured after 10 mins by LC-MS/MS analysis relative to control; settings: 25 min, condition cancer
[14] = target: Serine/threonine-protein kinase 38-like (Homo sapiens, UniProt Q9Y2H1); test: Inhibition of NDR2 in human HeLa cells lysate at 2 uM pre incubated for 15 mins followed by ADP acyl phosphate probe addition and measured after 10 mins by LC-MS/MS analysis relative to control; type: subcellular; settings: time 25.0 min

Sequence of Serine/threonine-protein kinase 3/4 (Homo sapiens) (Q13188 whole entry, looked up, one chain of several): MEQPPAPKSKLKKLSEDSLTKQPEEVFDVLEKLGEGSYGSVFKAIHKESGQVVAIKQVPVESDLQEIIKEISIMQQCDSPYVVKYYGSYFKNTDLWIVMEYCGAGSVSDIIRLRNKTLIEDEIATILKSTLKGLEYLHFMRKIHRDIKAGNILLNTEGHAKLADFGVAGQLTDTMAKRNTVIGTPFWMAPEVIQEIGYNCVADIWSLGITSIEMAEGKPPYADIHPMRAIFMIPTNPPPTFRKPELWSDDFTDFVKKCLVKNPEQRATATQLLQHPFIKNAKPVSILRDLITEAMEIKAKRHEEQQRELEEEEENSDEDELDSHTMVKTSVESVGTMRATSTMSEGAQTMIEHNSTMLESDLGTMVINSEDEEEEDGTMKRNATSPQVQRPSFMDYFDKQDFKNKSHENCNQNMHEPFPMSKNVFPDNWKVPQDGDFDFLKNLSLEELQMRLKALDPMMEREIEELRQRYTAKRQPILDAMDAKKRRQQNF
Sequence of Epidermal growth factor receptor (P00533 whole entry): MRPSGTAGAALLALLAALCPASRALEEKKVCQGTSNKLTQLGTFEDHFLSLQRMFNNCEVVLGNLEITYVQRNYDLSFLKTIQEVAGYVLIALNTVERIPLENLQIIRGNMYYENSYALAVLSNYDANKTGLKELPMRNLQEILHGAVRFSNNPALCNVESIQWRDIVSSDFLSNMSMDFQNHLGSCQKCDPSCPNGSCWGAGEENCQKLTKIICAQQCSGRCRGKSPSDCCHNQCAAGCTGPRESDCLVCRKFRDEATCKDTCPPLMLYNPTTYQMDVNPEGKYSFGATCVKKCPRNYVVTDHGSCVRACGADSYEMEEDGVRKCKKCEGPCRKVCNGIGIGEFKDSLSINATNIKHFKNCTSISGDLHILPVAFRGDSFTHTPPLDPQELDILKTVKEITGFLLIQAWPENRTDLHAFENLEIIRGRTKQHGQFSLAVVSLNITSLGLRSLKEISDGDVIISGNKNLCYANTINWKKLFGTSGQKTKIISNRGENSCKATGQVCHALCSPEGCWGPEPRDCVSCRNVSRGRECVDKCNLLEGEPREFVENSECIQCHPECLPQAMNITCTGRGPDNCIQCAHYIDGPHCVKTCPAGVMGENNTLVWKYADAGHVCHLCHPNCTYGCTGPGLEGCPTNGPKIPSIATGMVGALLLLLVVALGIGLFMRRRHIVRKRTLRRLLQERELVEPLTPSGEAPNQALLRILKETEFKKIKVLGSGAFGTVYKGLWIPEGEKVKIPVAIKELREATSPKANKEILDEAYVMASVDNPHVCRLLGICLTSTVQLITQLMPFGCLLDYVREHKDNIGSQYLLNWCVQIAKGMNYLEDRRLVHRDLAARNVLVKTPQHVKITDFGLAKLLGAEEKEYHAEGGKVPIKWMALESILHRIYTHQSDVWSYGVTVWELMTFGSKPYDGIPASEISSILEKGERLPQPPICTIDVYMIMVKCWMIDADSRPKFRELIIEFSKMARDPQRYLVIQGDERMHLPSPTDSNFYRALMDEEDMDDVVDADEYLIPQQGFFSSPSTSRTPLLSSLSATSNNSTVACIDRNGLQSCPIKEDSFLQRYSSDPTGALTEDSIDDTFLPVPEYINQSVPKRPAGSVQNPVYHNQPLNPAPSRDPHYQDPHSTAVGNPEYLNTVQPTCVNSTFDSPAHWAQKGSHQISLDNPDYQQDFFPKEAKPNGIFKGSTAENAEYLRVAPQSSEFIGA
Sequence of 1-phosphatidylinositol 3-phosphate 5-kinase (Q9Y2I7 whole entry): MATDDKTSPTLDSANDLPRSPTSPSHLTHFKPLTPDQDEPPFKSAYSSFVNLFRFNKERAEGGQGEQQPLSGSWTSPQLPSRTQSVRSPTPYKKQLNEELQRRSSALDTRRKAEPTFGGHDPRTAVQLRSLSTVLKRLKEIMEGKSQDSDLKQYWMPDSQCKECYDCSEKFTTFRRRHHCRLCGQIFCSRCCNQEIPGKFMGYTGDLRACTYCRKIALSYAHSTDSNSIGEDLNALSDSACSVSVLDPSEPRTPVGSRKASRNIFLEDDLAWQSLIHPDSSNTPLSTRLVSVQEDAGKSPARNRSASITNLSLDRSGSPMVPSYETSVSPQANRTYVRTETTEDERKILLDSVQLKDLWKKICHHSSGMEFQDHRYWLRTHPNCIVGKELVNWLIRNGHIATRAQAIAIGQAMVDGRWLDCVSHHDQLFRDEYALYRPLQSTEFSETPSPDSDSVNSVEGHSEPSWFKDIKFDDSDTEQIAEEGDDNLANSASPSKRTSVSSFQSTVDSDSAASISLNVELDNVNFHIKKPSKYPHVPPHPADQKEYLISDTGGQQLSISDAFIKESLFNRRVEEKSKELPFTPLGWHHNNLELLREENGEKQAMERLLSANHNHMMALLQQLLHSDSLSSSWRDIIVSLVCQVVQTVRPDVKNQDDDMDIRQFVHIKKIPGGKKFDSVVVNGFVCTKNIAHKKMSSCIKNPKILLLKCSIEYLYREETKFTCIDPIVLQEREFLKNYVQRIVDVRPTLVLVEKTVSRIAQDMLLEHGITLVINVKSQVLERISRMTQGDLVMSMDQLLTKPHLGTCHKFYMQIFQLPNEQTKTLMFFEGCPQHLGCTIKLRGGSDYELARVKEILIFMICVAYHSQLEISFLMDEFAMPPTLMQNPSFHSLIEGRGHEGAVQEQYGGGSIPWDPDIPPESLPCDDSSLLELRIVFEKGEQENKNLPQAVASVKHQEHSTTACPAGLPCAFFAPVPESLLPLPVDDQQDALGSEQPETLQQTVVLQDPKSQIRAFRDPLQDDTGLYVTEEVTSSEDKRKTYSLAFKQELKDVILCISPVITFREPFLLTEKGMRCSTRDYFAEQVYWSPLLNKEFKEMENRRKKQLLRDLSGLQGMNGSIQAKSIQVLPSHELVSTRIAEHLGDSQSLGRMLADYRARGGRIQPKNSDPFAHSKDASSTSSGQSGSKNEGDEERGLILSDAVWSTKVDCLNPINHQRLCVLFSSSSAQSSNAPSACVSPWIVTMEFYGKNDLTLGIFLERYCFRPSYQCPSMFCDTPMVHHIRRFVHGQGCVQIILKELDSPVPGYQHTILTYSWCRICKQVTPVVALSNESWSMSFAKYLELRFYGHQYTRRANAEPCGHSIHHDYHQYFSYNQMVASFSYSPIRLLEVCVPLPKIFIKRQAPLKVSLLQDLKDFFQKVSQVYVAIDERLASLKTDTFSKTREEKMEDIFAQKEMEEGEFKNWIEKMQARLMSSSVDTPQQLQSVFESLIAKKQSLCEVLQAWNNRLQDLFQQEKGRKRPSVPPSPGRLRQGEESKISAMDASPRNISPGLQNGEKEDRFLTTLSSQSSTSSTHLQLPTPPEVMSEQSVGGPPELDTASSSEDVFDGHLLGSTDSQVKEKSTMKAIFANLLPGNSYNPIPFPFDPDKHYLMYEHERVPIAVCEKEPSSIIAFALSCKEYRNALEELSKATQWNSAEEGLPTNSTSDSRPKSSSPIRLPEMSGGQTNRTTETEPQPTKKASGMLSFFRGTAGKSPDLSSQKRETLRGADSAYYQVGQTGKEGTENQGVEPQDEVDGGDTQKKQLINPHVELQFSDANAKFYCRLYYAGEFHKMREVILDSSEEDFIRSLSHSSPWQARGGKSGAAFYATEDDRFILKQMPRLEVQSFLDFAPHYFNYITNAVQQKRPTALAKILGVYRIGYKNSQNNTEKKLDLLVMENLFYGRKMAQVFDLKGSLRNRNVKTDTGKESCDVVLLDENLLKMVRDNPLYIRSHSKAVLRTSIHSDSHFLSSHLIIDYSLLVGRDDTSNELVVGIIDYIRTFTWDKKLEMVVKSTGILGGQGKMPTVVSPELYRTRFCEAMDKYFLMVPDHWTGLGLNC
Sequence of Phosphorylase b kinase gamma catalytic chain, liver/testis isoform (P15735 whole entry, canonical isoform): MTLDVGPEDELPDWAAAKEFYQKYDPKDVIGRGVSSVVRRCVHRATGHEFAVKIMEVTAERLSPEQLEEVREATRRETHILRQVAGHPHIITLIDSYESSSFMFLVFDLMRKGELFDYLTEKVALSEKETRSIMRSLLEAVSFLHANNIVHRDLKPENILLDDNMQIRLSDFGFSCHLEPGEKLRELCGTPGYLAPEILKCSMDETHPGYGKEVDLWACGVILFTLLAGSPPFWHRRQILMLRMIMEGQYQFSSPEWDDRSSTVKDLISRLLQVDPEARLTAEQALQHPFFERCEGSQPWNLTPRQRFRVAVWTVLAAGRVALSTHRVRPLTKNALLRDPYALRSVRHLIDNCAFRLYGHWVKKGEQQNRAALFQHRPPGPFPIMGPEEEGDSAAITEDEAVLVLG
Sequence of Serine/threonine-protein kinase Chk1 (O14757 whole entry, canonical isoform): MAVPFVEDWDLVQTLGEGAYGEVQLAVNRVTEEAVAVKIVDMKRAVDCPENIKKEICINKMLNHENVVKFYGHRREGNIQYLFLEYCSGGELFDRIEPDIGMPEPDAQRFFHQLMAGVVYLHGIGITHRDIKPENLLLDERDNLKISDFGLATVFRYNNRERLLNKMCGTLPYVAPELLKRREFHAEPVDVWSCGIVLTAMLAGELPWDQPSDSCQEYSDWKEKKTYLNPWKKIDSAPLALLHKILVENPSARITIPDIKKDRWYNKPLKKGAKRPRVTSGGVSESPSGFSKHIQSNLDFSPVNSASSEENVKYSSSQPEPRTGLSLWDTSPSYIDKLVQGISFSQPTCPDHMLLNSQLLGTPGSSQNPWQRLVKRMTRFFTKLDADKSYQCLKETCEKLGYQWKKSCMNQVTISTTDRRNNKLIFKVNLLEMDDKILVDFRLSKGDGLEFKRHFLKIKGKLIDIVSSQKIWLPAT
Sequence of Cyclin-dependent kinase 10 (Q15131 whole entry, the tested form may be a part): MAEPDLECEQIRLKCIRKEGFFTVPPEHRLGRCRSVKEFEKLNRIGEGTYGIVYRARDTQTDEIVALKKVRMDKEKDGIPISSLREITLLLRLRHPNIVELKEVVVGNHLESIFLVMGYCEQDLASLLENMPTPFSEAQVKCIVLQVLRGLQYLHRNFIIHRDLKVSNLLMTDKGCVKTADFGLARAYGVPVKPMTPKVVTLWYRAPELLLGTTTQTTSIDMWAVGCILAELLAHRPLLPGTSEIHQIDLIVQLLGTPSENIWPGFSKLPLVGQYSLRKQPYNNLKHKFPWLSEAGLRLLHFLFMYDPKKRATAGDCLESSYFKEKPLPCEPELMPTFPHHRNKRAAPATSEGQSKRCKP

CCOc1cc(N2CCC(O)CC2)ccc1Nc1ncc2c(n1)N(C)c1ccccc1C(=O)N2C
IC50 [1]: > 50 µM
IC50 [2]: > 50 µM
inhibition [3]: 30.1%
Activity [4]: 7.8%
inhibition [5]: 8%
inhibition [6]: 14.1%
concentration at 24 h [7]: 10.2 µM
inhibition [8]: -9%
inhibition [9]: -3.2%
inhibition [10]: 9.9%
Activity [11]: 5.8 g/dL
IC50 (Scaffold protein ILK): > 50 µM
IC50 [12]: > 50 µM
inhibition at 2 µM [13]: 6.4%
inhibition [14]: 11.7%
